Assay outcomes deposited in PubChem BioAssay by several laboratories.
CSN inh: inhibitors of CSN-mediated cullin deneddylation, primary screen, biochemical, fluorescence polarization, uHTS. COP9 signalosome complex subunit 5 (Homo sapiens), Q92905. inhibition, % at 12.5 µM. Purified CSN, SCF-Nedd8-OG deneddylation. hit rate 0.38% among 360,000;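 active = pattern-corrected inhibition above about 35%, with an unprinted fluorescence ratio check between 0.5 and 1.5, limit read from the data, passing the limit was not always enough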
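assay system = purified human Csn5 enzyme expressed in HEK293T cells | amount = 0.24 nM enzyme | buffer or medium = Tris/NaCl/DTT buffer, pH 7.5 | reagent = 10 nM SCFSkp2-Nedd8OG | compound = one concentration, 12.5 µM, 0.25% DMSO | times = 90 min reaction at room temperature | signal = FP | read-out basis = % inhibition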
MBD2 inh: inhibitors of MBD2 binding to methylated DNA, primary screen, biochemical, TR-FRET, DNA-binding domain, human; Methyl-CpG-binding domain protein 2 (Homo sapiens), Q9UBB5; inhibition, % at 4.4 µM; hit rate 0.31% among 370,000; MBD2 binding to methylated oligonucleotide; in the data active = inhibition above about 13%
ATG4B inhibitor: ATG4B protease inhibitors, primary screen, biochemical, fluorescence, uHTS; Cysteine protease ATG4B (Homo sapiens), Q9Y4P1; ATG4B cleavage of LC3-PLA2, NBD-HPC fluorescence, 1 h; inhibition, % at 8.33 µM; hit rate 0.51% among 340,000; AID 504462, 2011; in the data active = inhibition above about 40%
Target sequence (Q9Y4P1 whole entry, looked up): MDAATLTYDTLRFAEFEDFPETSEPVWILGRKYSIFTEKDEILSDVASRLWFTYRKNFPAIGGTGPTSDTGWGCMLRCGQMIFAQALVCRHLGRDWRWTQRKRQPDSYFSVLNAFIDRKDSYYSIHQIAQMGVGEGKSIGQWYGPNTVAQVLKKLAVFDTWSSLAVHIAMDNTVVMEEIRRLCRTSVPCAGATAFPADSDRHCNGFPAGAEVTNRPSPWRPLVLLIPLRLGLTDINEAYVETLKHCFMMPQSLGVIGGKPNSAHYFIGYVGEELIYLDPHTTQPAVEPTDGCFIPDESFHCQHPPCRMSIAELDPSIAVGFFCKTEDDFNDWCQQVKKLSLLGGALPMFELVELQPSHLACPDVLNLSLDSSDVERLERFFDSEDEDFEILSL
UHRF1 binding: UHRF1 methylated DNA binding inhibitors, primary screen, counter-screen for MBD2 inhibitor project, biochemical, TR-FRET, human UHRF1, single concentration | E3 ubiquitin-protein ligase UHRF1 (Homo sapiens), Q96T88 | inhibition, % at 4.4 µM | UHRF1 binding to methylated oligo | hit rate 0.75% among 370,000 | AID 687016, 2013; in the data active = inhibition above about 21%;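 note: UHRF1 SRA domain binding a hemimethylated CpG hairpin DNA probe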
LEDGF integ inh: blockers of LEDGF/p75-dependent integrase strand transfer – biochemical, TR-FRET, high throughput, primary screen; inhibition, % at 3.7 µM; TR-FRET IN-LEDGF/p75 DNA integration, Eu/Cy5; HIV-1 integrase (with human LEDGF/p75); hit rate 0.64% among 370,000;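 active = inhibition above the screen-wide mean plus 3 SD, cut at about 13% in these data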;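 note: signal is the Cy5 over europium emission ratio at 671 and 618 nm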
rCAG binder: binders of r(CAG) RNA repeats, primary screen, biochemical, fluorescence. r(CAG) RNA repeat, TO-PRO-1 dye displacement fluorescence. inhibition, % at 3 µM. hit rate 1.3% among 370,000. AID 651821, 2012;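 active = inhibition above the plate cutoff, the mean of all test compounds on that plate plus 3 SD, cut at about 35% in these data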;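 note: higher means more dye released from RNA so lower well fluorescence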
Of the large screens only hits and unclear results are named; the others gave an inactive call. Only some compounds are listed: those with a hit (about 3.1% of all), similar ones and a draw of the others.

NC(=S)N/N=C/c1ccc(-c2cccc([N+](=O)[O-])c2)o1	none
C#CCN(C[C@@H]1[C@@H](OC(=O)NCc2ccc(OC)c(OC)c2)[C@@H](OC(=O)NCc2ccc(OC)c(OC)c2)CN(C(=O)OC(C)C)N1C(=O)OC(C)C)S(=O)(=O)c1ccc(C)cc1	LEDGF integ inh 52 (no result: ATG4B inhibitor)
O=C(CCCC(=O)c1ccccc1)Nc1ccc(F)cc1	none
Cc1ccc(CNC(=O)c2nnn(CC(=O)Nc3cccc(C)c3C)c2N)cc1	CSN inh 36
Cc1cc(C)nc(SCc2ccc(F)cc2)n1	UHRF1 binding 23
CC(=O)C(C(C)=O)c1c(Cl)c(O)c(O)c2c(C(=O)c3ccccc3)coc12	LEDGF integ inh 51.0
COC(=O)[C@H](C(C)C)N(CCCc1cn(CC2CCCCC2)nn1)S(=O)(=O)c1ccccc1Br	none (no result: CSN inh, ATG4B inhibitor)
CC(c1ccccc1)n1cc(C(=O)N2CCCN(Cc3ccccc3)CC2)nn1 (stereo unspecified)	none (no result: CSN inh, ATG4B inhibitor)
CCN(CC)C(=O)O[C@H]1CC[C@@]23CCCN2C(=O)CCC[C@H]3C1	none (no result: CSN inh, ATG4B inhibitor, rCAG binder)
Cc1ccc2c(c1)C(CS(=O)(=O)NC1CCCC1)NC2 (stereo unspecified)	none (no result: CSN inh, ATG4B inhibitor)
CCOC(=O)[C@]12CCCC=C1N(Cc1ccc(OC)cc1)C(=O)[C@@H]2CC(=O)N1CCN(C(=O)C2CC2)CC1	none (no result: CSN inh, ATG4B inhibitor)
Oc1ccc(/C=N/Nc2cc(N3CCCC3)nc(N3CCCC3)n2)cc1O	LEDGF integ inh 33.0, rCAG binder 39.6
O=C(O)CCNc1cc(N2CCN(C(=O)c3ccco3)CC2)c2noc3c2c1C(=O)c1ccccc1-3	rCAG binder 68
CC(=O)N1CCOc2cc(S(=O)(=O)NC(C)c3ccccc3)c(Cl)cc21 (stereo unspecified)	UHRF1 binding 30
COc1cc(Cl)c(C)cc1NC(=O)c1ccc(S(C)(=O)=O)cc1	UHRF1 binding 24
O=C1NC(=O)C(=Cc2ccco2)S1	none
COC(=O)c1c(C(=O)OC)c(-c2ccc(C)cc2)n2c1CS(=O)(=O)C2	none
O=C1/C(=C/c2ccncc2)SC(=S)N1Nc1ccccc1	none
Cn1c(=O)n(Cc2ccc(Br)cc2)c2ccccc21	UHRF1 binding 22.7
Cc1cc(C)n2nc(SCCC(=O)NCc3ccccc3)nc2n1	UHRF1 binding 36.3
Cc1c(COC(=O)NC(C)C)c(COC(=O)NC(C)C)c2n1CS(=O)(=O)C2	UHRF1 binding 26 (no result: CSN inh, ATG4B inhibitor)
COc1ccc2c(c1)c(=O)oc1cc(OCC(=O)N3CCc4ccccc4C3)ccc12	MBD2 inh 21, UHRF1 binding 39
OC(c1ccccc1)(c1ccccc1)C1CCN(CCCOc2ccc(Br)cc2)CC1	none (no result: CSN inh, ATG4B inhibitor)
COc1cc(C(=O)N2CCN(S(=O)(=O)c3cccs3)CC2)cc(OC)c1C	UHRF1 binding 24
CCN(c1ccccc1)S(=O)(=O)c1cc(C(=O)OCC(=O)c2c(N)n(C)c(=O)n(C)c2=O)ccc1C	UHRF1 binding 32
S=c1[nH]nc(-c2ccncc2)n1/N=C/C=C/c1ccccc1	none
COc1ccc(Cl)cc1NC(=O)CN(C)C(=O)c1cc(-c2ccncc2)nc2ccccc12	LEDGF integ inh 16
Cc1ccc(CNC(=O)Cn2nnc(C(=O)Nc3cccc(C)c3C)c2N)cc1	none
Nc1ccc2nc(SCc3ccccc3F)sc2c1	UHRF1 binding 23
O=C(O)Cn1c2ccccc2c2ccccc21	none
CCOC(=O)c1cccc(NC(=O)CN(C)S(=O)(=O)c2ccc(C)c(C)c2)c1	none (no result: CSN inh, ATG4B inhibitor)
CCOC(=O)[C@@]12CCCC=C1N(CCc1ccc(Cl)cc1)C(=O)[C@H]2CC(=O)NCc1cccc(C(F)(F)F)c1	none (no result: CSN inh, ATG4B inhibitor)
CCC(Sc1nc2cc(OC)c(OC)cc2c(=O)n1Cc1ccc(OC)cc1)C(=O)NCCOC (stereo unspecified)	UHRF1 binding 23
COCc1ccc(C(=O)N2CCCC(Nc3ccc4c(c3)OCCO4)C2)o1 (stereo unspecified)	UHRF1 binding 20.8
C[C@]12CCC[C@H](O1)c1c(cc3c(c1O)C(=O)c1c(O)cc(O)cc1C3=O)O2	CSN inh 38
Cc1cccc(NC(=O)Cn2nnc(-c3ccccc3F)n2)c1C	none (no result: CSN inh, ATG4B inhibitor)
O=C(c1ccco1)N1CCN(C(=O)C2CCN(S(=O)(=O)Cc3ccccc3)CC2)CC1	CSN inh 62
O=C(OCn1nnc2ccccc2c1=O)c1ccc(F)c(S(=O)(=O)N2CCOCC2)c1	UHRF1 binding 73 (no result: ATG4B inhibitor)
COC(=O)C1CN(Cc2cn(Cc3ccc(F)cc3)nn2)CCS(=O)(=O)N1Cc1ccc(F)cc1 (stereo unspecified)	none (no result: CSN inh, ATG4B inhibitor)
COc1ccc(-c2nnc(SC)nc2-c2ccc(OC)c([N+](=O)[O-])c2)cc1[N+](=O)[O-]	UHRF1 binding 24
Clc1ccc(C=NNc2ccccn2)c(Cl)c1	none
COc1ccc(CCNC(=O)CN(c2cccc([N+](=O)[O-])c2)S(C)(=O)=O)cc1	UHRF1 binding 38
Cc1ccc(C(=O)Nc2ccccc2N2CCCCC2)cc1[N+](=O)[O-]	none
O=C(NCc1cccs1)C1CCCN(S(=O)(=O)c2ccccc2)C1 (stereo unspecified)	none (no result: CSN inh, ATG4B inhibitor)
CCOc1ccc(NC(=NCc2ccc3c(c2)OCO3)SC2CC(=O)N(c3ccc(OCC)cc3)C2=O)cc1 (stereo unspecified)	none
Cc1ccc(CN2CCCCC(NC(=O)Nc3ccccc3)C2=O)cc1 (stereo unspecified)	none (no result: CSN inh, ATG4B inhibitor)
COC(=O)[C@]12C[C@H](CC(=O)NCc3ccc(C)o3)C(=O)N(Cc3cccc4ccccc34)C1=C[C@H](C(C)C)O[C@@H]2C1CC1	none (no result: CSN inh, ATG4B inhibitor)
O=C(CN1C(=O)CCSc2ccccc21)Nc1cccc(Cl)c1F	none (no result: CSN inh, ATG4B inhibitor)
COc1cc(OC)cc(C(=O)Nc2nc3ccc(S(C)(=O)=O)cc3s2)c1	none
CCOC(=O)C1=C(C)N=c2s/c(=C\c3ccc(C(=O)O)cc3)c(=O)n2C1c1ccc(OC)cc1OC (stereo unspecified)	none
O=C(C[n+]1ccc(CCSc2ccc(F)cc2)cc1)c1ccccc1	CSN inh 105.0 (no result: MBD2 inh, UHRF1 binding, LEDGF integ inh, rCAG binder)
